Where “and” joins values, the source holds several entries; their conditions need not be identical. Equal values may be shown once. Where a name gives a salt, the structure may show the parent alone. Read-outs that look alike come from different tables or passages of the source.
What was measured:
α3β4 and α4β2 AChRs = conditions: 20 μM; ref Glick et al., 2002a; cited from earlier work
hα4β2 AChR = hα4β2 AChR (Homo sapiens, UniProt P17787+P43681); format: cell-based; conditions: for hα4β2/hα3β4 IC50 ratio (selectivity): ratio using hα3β4 data of Arias et al., 2015; for IC50: read-out: IC50 (inhibitory potency)
Chain of hα4β2 AChR (P17787 26-502): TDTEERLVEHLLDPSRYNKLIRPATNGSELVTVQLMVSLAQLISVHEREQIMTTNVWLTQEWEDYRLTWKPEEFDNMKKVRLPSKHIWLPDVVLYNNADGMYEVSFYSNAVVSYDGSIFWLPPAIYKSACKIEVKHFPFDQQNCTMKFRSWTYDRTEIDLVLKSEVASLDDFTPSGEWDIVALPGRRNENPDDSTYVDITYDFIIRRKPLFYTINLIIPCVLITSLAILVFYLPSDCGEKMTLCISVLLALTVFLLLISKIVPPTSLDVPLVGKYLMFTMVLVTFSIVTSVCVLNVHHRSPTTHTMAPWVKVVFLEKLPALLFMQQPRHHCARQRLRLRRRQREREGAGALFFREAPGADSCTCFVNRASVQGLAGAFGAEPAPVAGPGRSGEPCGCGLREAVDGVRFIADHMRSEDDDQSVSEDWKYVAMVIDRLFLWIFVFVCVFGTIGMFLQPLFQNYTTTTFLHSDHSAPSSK
Chain of hα4β2 AChR (P43681 29-627): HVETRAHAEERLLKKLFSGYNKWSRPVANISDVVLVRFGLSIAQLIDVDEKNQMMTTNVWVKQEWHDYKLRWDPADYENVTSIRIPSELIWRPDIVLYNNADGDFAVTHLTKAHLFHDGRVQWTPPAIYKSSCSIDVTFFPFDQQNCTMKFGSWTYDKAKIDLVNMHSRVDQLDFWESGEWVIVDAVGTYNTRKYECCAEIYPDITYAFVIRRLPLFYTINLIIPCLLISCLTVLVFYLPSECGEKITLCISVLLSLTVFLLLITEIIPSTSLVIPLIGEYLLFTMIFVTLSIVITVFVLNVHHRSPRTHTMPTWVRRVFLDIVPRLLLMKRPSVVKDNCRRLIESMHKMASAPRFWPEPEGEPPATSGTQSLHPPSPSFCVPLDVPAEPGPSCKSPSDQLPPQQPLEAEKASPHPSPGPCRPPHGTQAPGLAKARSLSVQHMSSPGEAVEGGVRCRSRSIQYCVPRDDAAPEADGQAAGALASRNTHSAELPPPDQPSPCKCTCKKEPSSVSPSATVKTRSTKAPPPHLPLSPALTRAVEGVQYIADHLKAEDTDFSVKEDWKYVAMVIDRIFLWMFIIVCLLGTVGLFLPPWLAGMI

hα7 AChR = hα7 AChR (Homo sapiens, UniProt P36544); format: cell-based; conditions: for hα7/hα3β4 IC50 ratio (selectivity): ratio using hα3β4 data of Arias et al., 2015
Chain of hα7 AChR (P36544 23-502): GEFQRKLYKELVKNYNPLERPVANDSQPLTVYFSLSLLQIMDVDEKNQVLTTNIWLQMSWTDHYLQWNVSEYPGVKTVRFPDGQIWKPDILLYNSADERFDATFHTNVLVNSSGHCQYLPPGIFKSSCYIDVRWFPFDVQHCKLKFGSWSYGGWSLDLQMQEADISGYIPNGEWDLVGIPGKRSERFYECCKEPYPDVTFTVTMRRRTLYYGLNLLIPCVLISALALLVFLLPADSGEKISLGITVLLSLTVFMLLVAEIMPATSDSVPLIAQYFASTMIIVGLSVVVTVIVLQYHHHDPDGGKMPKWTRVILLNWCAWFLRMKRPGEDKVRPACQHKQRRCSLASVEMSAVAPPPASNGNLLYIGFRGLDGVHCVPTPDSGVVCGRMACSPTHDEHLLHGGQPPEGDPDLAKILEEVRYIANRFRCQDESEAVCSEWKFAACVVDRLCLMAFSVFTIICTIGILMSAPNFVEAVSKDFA

[1] = system: MHb (VI) neurons (endogenous α3β4* AChRs); assay: Patch-clamp recording of ACh-evoked currents from MHb; format: cell-based, mouse; conditions: for Reversibility of inhibition of ACh-evoked currents after washing: 180 μM, washing 13 min ((±)-18-MC) or 10 min ((+)-catharanthine); for IC50: read-out: IC50 (inhibitory potency on ACh-evoked currents), 100 μM ACh puffs, MHb (VI) neurons, single exponential fit
Procedure, shortened: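 Male C57BL/6J mice, 8–24 weeks. Coronal 250 μm slices through the medial habenula, recovered in oxygenated solution at 33 °C for 12 min. Neurons visualised by IR/DIC. Internal solution contained 2 mM QX-314. ACh (100 μM) puffed for 250 ms at 12 psi, with 1 μM atropine in the superfusate. Test compound at 0.07–180 μM; peak amplitudes measured before and after washout. Nonlinear least-squares fit gave IC50.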

hα3β4 AChR = conditions: read-out: IC50 at hα3β4 AChRs; HEK293-hα3β4 cells; ref Arias et al., 2015; cited from earlier work
[2] = ref Zhang et al., 2002; Maissonneuve and Glick, 2003; cited from earlier work
α1β1γδ AChR = assay: Selectivity for hα3β4 over α1β1γδ AChRs; format: cell-based, human; conditions: ref Arias et al., 2011
[3] = molecular target: hα3β4 AChR ([3H]ibogaine sites) (Homo sapiens, UniProt P30926+P32297); assay: [3H]ibogaine competition binding to hα3β4 AChR membranes from HEK293-hα3β4 cells
Chain of hα3β4 AChR ([3H]ibogaine sites) (P32297 32-505): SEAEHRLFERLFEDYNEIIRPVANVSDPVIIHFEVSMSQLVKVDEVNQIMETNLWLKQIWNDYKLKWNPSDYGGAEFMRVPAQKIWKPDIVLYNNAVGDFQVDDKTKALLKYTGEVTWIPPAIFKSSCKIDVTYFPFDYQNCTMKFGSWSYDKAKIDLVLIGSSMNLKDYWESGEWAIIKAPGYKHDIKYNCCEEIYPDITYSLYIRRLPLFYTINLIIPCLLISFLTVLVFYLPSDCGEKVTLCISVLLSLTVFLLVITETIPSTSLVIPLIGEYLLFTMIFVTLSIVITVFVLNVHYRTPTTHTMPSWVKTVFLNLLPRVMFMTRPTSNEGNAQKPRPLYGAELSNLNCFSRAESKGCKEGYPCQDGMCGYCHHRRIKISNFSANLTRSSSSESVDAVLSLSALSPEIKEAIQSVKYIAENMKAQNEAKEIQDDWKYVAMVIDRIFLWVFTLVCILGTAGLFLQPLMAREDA
Chain of hα3β4 AChR ([3H]ibogaine sites) (P30926 22-498): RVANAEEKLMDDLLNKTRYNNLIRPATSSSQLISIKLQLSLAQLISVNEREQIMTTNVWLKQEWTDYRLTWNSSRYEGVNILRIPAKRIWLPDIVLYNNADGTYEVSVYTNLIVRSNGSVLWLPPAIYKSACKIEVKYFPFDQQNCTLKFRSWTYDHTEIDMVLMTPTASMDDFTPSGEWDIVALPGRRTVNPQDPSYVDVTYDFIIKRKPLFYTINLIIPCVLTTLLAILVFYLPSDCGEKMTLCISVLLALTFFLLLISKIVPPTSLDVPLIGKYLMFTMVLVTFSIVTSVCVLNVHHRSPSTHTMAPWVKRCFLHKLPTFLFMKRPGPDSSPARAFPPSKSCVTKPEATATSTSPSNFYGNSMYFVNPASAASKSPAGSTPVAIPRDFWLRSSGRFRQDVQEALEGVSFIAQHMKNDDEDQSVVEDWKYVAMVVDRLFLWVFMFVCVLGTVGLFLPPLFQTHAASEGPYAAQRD

[4] = hα7, inhibition of 1.0 μM (±)-epibatidine-induced Ca2+ influx

12-methoxyibogamine [(−)-ibogaine]
AChR subtypes inhibited in voltage-clamp recordings (α3β4 and α4β2 AChRs): inhibits both α3β4 and α4β2 subtypes

CNCC[C@H]1CC2CN3CCc4c([nH]c5ccccc45)[C@](C(=O)OC)(C2)[C@H]13 (racemic) [(±)-18-MAC, (±)-18-Methylaminocoronaridine]
nH (Hill coefficient) (hα4β2 AChR): 1.40 ± 0.14 | hα4β2/hα3β4 IC50 ratio (selectivity) (hα4β2 AChR): 7.9 x-fold | IC50 (hα4β2 AChR): 20.7 ± 3 µM | IC50 (inhibitory potency) (hα7 AChR; GH3-hα7 cells, 5 min pre-incubation, 1.0 μM (±)-epibatidine): No effect

COCCC1CC2CN3CCc4c([nH]c5ccccc45)C(C(=O)OC)(C2)C13.Cl (racemic) [(±)-18-MC, (±)-18-Methoxycoronaridine hydrochloride]
nH (Hill coefficient) (hα4β2 AChR): 1.85 ± 0.17 | hα4β2/hα3β4 IC50 ratio (selectivity) (hα4β2 AChR): 4 x-fold and 4.3 x-fold | nH (Hill coefficient) (hα7 AChR; [4]): 2.21 ± 0.50 | hα7/hα3β4 IC50 ratio (selectivity) (hα7 AChR): 23.6 x-fold | Reversibility of inhibition of ACh-evoked currents after washing [1]: reversible inhibition | IC50 [1]: 28 ± 6 µM | IC50 (hα3β4 AChR): 1.47 ± 0.21 µM | half-life (metabolism to 18-HC) [2]: ~1.67 h

Clc1ccc(C2CC3CCC2N3)cn1 (racemic) [(±)-epibatidine, (±)-Epibatidine, reference compound]
EC50 (hα7 AChR; read-out: EC50 (activation potency), agonist-induced Ca2+ influx, GH3-hα7 cells, n = 25): 0.026 ± 0.004 µM

CCC1=C[C@@H]2CN3CCc4c([nH]c5ccccc45)[C@@](C(=O)OC)(C2)[C@@H]13 [(+)-Catharanthine, (+)-3,4-didehydrocoronaridine]
nH (Hill coefficient) (hα4β2 AChR): 1.48 ± 0.25 | hα4β2/hα3β4 IC50 ratio (selectivity) (hα4β2 AChR): 18.5 x-fold | hα4β2/hα3β4 IC50 ratio (selectivity) (hα4β2 AChR; listed as (+)-catharanthine): 18 x-fold | nH (Hill coefficient) (hα7 AChR; [4]): 1.43 ± 0.20 | hα7/hα3β4 IC50 ratio (selectivity) (hα7 AChR): 32.0 x-fold | hα7/hα3β4 IC50 ratio (selectivity) (hα7 AChR; listed as (+)-catharanthine): 32 x-fold | Reversibility of inhibition of ACh-evoked currents after washing [1]: reversible inhibition | IC50 [1]: 27 ± 4 µM | Selectivity for hα3β4 over α1β1γδ AChRs (α1β1γδ AChR): 29 fold | IC50 (hα3β4 AChR): 0.68 ± 0.1 µM

CC(NC(C)(C)C)C(=O)c1cccc(Cl)c1 (stereo not shown) [bupropion, bupropion hydrochloride]
nH (Hill coefficient) ([3]; desensitized state [in the presence of (−)-nicotine]): 0.75 ± 0.08 | nH (Hill coefficient) ([3]; resting state [no agonist]): 0.72 ± 0.05

(±)-18-hydroxycoronaridine [(±)-18-HC]
nH (Hill coefficient) (hα4β2 AChR): 1.27 ± 0.06 | hα4β2/hα3β4 IC50 ratio (selectivity) (hα4β2 AChR): 8.8 x-fold | IC50 (hα4β2 AChR): 24.8 ± 1.2 µM | nH (Hill coefficient) (hα7 AChR): 1.64 ± 0.20 | hα7/hα3β4 IC50 ratio (selectivity) (hα7 AChR): 26.1 x-fold

— article PMC5903430 (The international journal of biochemistry & cell biology, 2017)
